PPC-1+TRAIL kill = PPC-1 cancer cell killing with TRAIL present | PPC-1 cells + TRAIL, ATPLite viability luminescence | cell killing (% activity), % at 4 µM or 5 µM | 220,000 compounds, 0.41% hits | AID 1443;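 active = cell killing above 50% in the first pass at 4 µM, then a duplicate retest at 5 µM averaging 50% or more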;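 also: plate controls were cells with TRAIL plus DMSO for no effect and medium-only wells lacking cells for full effect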
FLuc inhib CS = Photinus pyralis luciferase inhibition counter-screen. inhibition, % at 10 µM. ATPLite firefly luciferase biochemical luminescence, 10 min. AID 1006. 200,000 compounds, 1.5% hits;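 active = inhibition above about 50% when tested at 10 µM, limit read from the data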
Target sequence (P08659 whole entry, looked up): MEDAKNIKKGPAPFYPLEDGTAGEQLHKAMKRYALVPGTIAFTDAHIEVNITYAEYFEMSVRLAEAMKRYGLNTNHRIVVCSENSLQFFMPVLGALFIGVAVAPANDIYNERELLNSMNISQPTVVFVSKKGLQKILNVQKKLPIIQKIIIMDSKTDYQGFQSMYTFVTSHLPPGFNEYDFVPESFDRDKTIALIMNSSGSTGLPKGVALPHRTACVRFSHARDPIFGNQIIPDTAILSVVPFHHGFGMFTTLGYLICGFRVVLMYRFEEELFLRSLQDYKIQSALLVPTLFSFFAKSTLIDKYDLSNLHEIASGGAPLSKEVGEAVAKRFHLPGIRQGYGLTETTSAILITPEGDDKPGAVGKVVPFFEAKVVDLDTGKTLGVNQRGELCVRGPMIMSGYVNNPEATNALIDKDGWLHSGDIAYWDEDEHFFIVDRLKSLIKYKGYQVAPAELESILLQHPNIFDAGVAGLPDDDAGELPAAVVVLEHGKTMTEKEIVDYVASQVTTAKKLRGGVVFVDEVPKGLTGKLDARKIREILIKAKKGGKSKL
FLuc act counter = firefly luciferase counter-screen for stimulation assays; 200,000 tested, under 10 active; ATPlite luciferase biochemical, luminescence, 10 min; 0 = ATP-free wells, 1 = DMSO control; activation factor at 10 µM; P08659;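 active = luciferase activation factor, scaled between plate controls, of at least 2 with compound at 10 µM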
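test system = cell-free luciferase reagent | medium = PBS as buffer for the ATP substrate | dosing = test compounds dosed from 2 mM stocks in 100% DMSO | incubation = 10 min at ambient temperature | detection = luminescence measurement of luciferase light output | benchmarks = low control with PBS replacing ATP, high control enzyme plus ATP without compound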
C8 TRAIL sens = caspase-8 TRAIL sensitization. NB7+C8 cells + TRAIL, ATPlite viability luminescence. inhibition (viability loss, TRAIL sensitization), % at 10 µM. 360,000 compounds, 1% hits;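 active = compounds causing at least 50% loss of cell viability in the single-dose screen, relative to plate controls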
Numbers without * were called inactive. The list is not random: actives were taken first. Their share in the collection is about 1.5%.

Results for O=c1[nH]c2ccccc2cc1-c1nnn(-c2ccc(F)cc2)n1 ?
PPC-1+TRAIL kill: 50; FLuc inhib CS: 65*; FLuc act counter: 0.4; C8 TRAIL sens: 62*

Results for CCOc1ccccc1Nc1nnc(SCC(=O)NC2CC2)s1 ?
C8 TRAIL sens: 4

Results for Brc1ccc(-c2ccc(/C=N/Nc3nc4ccccc4[nH]3)o2)cc1 ?
PPC-1+TRAIL kill: 12; FLuc inhib CS: 81*; FLuc act counter: 0.2; C8 TRAIL sens: 52*

How did CSc1nnc(NC(=O)c2ccc3c(c2)OCO3)s1 do in these assays?
C8 TRAIL sens: 74*

What do the screens show for `Cc1cc(C(=O)COC(=O)C2=COCCO2)c(C)n1-c1ccccc1`?
C8 TRAIL sens: 73*

Results for CN(C)c1ccc(/C=N/Nc2nncc3ccccc23)cc1 ?
C8 TRAIL sens: 66*

Results for NS(=O)(=O)c1cc(C(=O)OCC(=O)c2ccc3c(c2)OCCO3)ccc1Cl ?
PPC-1+TRAIL kill: 7; FLuc inhib CS: 92*; FLuc act counter: 0.1; C8 TRAIL sens: 22

What do the screens show for `COc1ccc(C(=O)Oc2ccc3c(c2)OCO3)cc1OC`?
PPC-1+TRAIL kill: 34; FLuc inhib CS: 3; FLuc act counter: 1; C8 TRAIL sens: -8

How did Cc1cc(O)ccc1Nc1nc(-c2cccnc2)cs1 do in these assays?
C8 TRAIL sens: 4

Results for CC(=O)N1CCN(CC(=O)Nc2ccccc2Sc2ccc(Cl)cc2)CC1 ?
PPC-1+TRAIL kill: 13; FLuc inhib CS: -4; FLuc act counter: 1; C8 TRAIL sens: -2

Results for Cc1ccc2sc(NC(=O)c3cccc(N4C(=O)CCC4=O)c3)nc2c1C ?
C8 TRAIL sens: 17

How did CCOc1ccc(/C=C2\CCC(C3CCCC3)C2=O)cc1 (stereo unspecified) do in these assays?
C8 TRAIL sens: 8

How did CSCCC(C(=O)NC(C)(C)C)n1c(-c2cccc(NC(C)=O)c2)nc2ccccc21 (stereo unspecified) do in these assays?
C8 TRAIL sens: 9

Results for Oc1ccccc1C1SC(c2ccccc2O)SC(c2ccccc2O)S1 (stereo unspecified) ?
C8 TRAIL sens: -1

What do the screens show for `COc1ccc(-c2cn3cccnc3n2)cc1F`?
PPC-1+TRAIL kill: 37; FLuc inhib CS: 57*; FLuc act counter: 0.4; C8 TRAIL sens: 28

How did CCc1ccc2nc3n[nH]c(N)c3cc2c1 do in these assays?
PPC-1+TRAIL kill: 33; FLuc inhib CS: 70*; FLuc act counter: 0.3; C8 TRAIL sens: 42

What do the screens show for `CC(C)Oc1cccc(-c2cc(C(=O)N3CCN(S(C)(=O)=O)CC3)c3ccccc3n2)c1`?
PPC-1+TRAIL kill: 12; FLuc inhib CS: 52*; FLuc act counter: 0.5; C8 TRAIL sens: 14

How did Cc1cccc(Nc2nc(N)nc(CN3CCC(C(N)=O)CC3)n2)c1C do in these assays?
PPC-1+TRAIL kill: 16; FLuc inhib CS: -2; FLuc act counter: 1; C8 TRAIL sens: 3

What do the screens show for `COc1ccc(OCc2cccc(C(=O)NN)c2)cc1`?
PPC-1+TRAIL kill: 26; FLuc inhib CS: 30; FLuc act counter: 0.7; C8 TRAIL sens: 33

Results for COc1cc(OC)c(C(=O)OCC(=O)NCC2CCCCC2)cc1OC ?
C8 TRAIL sens: -7

What do the screens show for `CCCCCCCCCCCCCCCC[N+](C)(C)CCl`?
C8 TRAIL sens: 90*

What do the screens show for `CC(C)(CNC(=O)Cc1ccc(Br)cc1)N1CCOCC1`?
C8 TRAIL sens: 0

How did CCOC(=O)c1cccc(N2C(N)=NC(N)=NC2(C)C)c1 do in these assays?
PPC-1+TRAIL kill: 15; FLuc inhib CS: -4; FLuc act counter: 1; C8 TRAIL sens: 67*

How did CC1(C(=O)NCc2ccccc2)CN(S(C)(=O)=O)CC(=O)N1CCc1ccccc1F (stereo unspecified) do in these assays?
C8 TRAIL sens: 9

Results for COc1ccccc1NC(=O)COC(=O)CCC(=O)c1cccs1 ?
C8 TRAIL sens: -6

How did O=c1c2ccccc2cnn1CCOc1ccccc1 do in these assays?
PPC-1+TRAIL kill: 43; FLuc inhib CS: 83*; FLuc act counter: 0.2; C8 TRAIL sens: 38

Results for Cc1cc2nc(-c3cccnc3SCC(=O)NC(C)C)[nH]c2cc1C ?
PPC-1+TRAIL kill: 38; FLuc inhib CS: 70*; FLuc act counter: 0.3; C8 TRAIL sens: 34

Assay outcomes as filed in PubChem BioAssay.
